The values below come from ChEMBL document CHEMBL2439950, “Arylamino methylene bisphosphonate derivatives as bone seeking matrix metalloproteinase inhibitors” (Bioorg Med Chem, 2013).

Series [1] has as its target Matrix metalloproteinase-14 (Homo sapiens, UniProt P50281). Description: Inhibition of MMP14 catalytic domain (unknown origin) using Mca-Pro-Leu-Gly-Leu-Dpa-Ala-Arg-NH2 as substrate incubated for 30 mins prior to substrate addition measured after 2 to 4 hrs by fluorometric assay. The procedure, abridged: (§1)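 Catalytic domains of MMP-8, MMP-9 or MMP-14 were preincubated 30 min at 25 °C with inhibitor (six concentrations, 0.1 nM–100 μM) in 50 mM Tris-HCl pH 7.5, 200 mM NaCl, 1 mM CaCl2, 1 μM ZnCl2, 0.05% Brij-35, 1% DMSO. Substrate was added to 2.5 μM final for 2–4 h at 37 °C, then acetic acid stop. Fluorescence read at 340/405 nm, in triplicate; IC50 fitted from percent inhibition.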

The nature of series [2]: Cytotoxicity against mouse J774A1 cells assessed as cell viability at 100 uM after 48 hrs by MTT assay. The format is functional. Conditions: J774.A1, 48 h, read-out: Activity. The procedure, abridged:
(§2)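 J774 A.1 cells were grown in DMEM and HepG2 in MEM, each with 10% FBS, penicillin, streptomycin and 2 mM L-glutamine, at 37 °C in 5% CO2. Seeded at 1-5·10^4 cells/well with half-log diluted compounds, 1% DMSO final, for 48 h. MTT was added to 0.5 mg/mL final for 3-4 h, solubilized in 50% DMSO/50% EtOH, and read at 570 nm. Background came from Triton X-100 lysed wells, and viability was taken relative to untreated controls.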
Background: Formazan colour is commonly taken as a measure of viable cells.

Another series has as its system Hydroxyapatite. Kind of series: Binding affinity to bone mineral hydroxyapatite assessed as adsorbed level at 100 uM after 2 hrs by UV-spectrophotometric analysis. The gist of the method:
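Duplicate 5 ml aliquots of 100 μM bisphosphonic acid in 50 mM Tris-HCl pH 7.5, stirred with 4 mg hydroxyapatite at 37 °C for 2 h. After centrifugation (10 min, 8000 rpm) and 0.22 μm filtration, supernatant absorbance was quantified against calibration lines.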

In series [3] the target is 72 kDa type IV collagenase (Homo sapiens, UniProt P08253). Kind of series: Inhibition of APMA-activated recombinant human MMP2 using Mca-Pro-Leu-Gly-Leu-Dpa-Ala-Arg-NH2 as substrate incubated for 30 mins prior to substrate addition measured after 2 to 4 hrs by fluorometric assay. The procedure, abridged: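 Human pro-MMP-2 was activated with 2 mM APMA for 1 h at 37 °C. Enzyme and inhibitor (six concentrations, 0.1 nM–100 μM) were preincubated 30 min at 25 °C in Tris-HCl pH 7.5 buffer with NaCl, CaCl2, ZnCl2, Brij-35 and 1% DMSO. Substrate was added to 2.5 μM final, run 2–4 h at 37 °C, and stopped with 3% acetic acid. Fluorescence read at ex 340/em 405 nm, in triplicate; IC50 from percent inhibition versus no-inhibitor controls.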

The next series deals with Neutrophil collagenase (Homo sapiens, UniProt P22894). Description: Inhibition of MMP8 catalytic domain (unknown origin) using Mca-Pro-Leu-Gly-Leu-Dpa-Ala-Arg-NH2 as substrate incubated for 30 mins prior to substrate addition measured after 2 to 4 hrs by fluorometric assay. The procedure, abridged:
as §1

The target in series [4] is Matrix metalloproteinase-9 (Homo sapiens, UniProt P14780). Description: Inhibition of MMP9 catalytic domain (unknown origin) using Mca-Pro-Leu-Gly-Leu-Dpa-Ala-Arg-NH2 as substrate incubated for 30 mins prior to substrate addition measured after 2 to 4 hrs by fluorometric assay. The gist of the method: as §1
The nature of series [5]: Cytotoxicity against human HepG2 cells assessed as cell viability at 100 uM after 48 hrs by MTT assay. Conditions: read-out: Activity. Type of series: cell-based. The gist of the method:
as §2

Molecules are shown by their SMILES.

Chain of Matrix metalloproteinase-9 (P14780 whole entry, the tested form may be a part): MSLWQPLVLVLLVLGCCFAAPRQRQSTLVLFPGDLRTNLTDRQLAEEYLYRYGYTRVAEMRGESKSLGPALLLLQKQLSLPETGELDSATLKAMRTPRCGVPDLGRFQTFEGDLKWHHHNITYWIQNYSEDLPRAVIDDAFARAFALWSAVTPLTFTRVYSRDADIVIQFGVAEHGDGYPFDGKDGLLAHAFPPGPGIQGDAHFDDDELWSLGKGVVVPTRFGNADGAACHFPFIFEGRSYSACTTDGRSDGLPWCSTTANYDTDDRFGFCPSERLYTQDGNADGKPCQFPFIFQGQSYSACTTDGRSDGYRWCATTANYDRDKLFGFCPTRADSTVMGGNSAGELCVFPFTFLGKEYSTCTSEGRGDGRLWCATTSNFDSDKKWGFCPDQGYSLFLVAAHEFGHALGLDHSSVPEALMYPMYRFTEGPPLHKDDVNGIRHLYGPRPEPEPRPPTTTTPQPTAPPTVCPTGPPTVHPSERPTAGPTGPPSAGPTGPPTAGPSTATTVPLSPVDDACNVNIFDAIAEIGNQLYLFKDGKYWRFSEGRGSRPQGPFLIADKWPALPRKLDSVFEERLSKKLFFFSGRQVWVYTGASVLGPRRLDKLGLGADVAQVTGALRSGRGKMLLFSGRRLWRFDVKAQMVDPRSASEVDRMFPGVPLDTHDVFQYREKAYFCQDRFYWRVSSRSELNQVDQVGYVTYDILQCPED
Chain of 72 kDa type IV collagenase (P08253 whole entry): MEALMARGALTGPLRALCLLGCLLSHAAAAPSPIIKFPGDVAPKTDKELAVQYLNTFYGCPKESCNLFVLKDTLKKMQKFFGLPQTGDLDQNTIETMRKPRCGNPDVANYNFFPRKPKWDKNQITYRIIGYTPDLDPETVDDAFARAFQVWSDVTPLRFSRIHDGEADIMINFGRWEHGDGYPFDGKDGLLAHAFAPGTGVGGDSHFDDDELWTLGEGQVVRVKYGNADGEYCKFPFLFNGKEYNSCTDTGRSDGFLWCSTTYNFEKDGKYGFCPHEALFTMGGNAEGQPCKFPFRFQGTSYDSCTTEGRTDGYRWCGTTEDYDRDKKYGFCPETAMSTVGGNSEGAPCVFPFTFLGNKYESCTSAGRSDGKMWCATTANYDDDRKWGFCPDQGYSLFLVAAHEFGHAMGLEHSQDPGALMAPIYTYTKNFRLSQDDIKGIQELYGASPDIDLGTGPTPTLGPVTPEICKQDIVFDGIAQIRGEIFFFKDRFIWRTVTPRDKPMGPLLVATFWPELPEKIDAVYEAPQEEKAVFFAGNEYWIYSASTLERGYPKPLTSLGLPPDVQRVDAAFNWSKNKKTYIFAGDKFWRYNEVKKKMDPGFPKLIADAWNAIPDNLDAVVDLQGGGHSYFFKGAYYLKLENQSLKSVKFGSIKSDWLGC
Chain of Neutrophil collagenase (P22894 whole entry, the tested form may be a part): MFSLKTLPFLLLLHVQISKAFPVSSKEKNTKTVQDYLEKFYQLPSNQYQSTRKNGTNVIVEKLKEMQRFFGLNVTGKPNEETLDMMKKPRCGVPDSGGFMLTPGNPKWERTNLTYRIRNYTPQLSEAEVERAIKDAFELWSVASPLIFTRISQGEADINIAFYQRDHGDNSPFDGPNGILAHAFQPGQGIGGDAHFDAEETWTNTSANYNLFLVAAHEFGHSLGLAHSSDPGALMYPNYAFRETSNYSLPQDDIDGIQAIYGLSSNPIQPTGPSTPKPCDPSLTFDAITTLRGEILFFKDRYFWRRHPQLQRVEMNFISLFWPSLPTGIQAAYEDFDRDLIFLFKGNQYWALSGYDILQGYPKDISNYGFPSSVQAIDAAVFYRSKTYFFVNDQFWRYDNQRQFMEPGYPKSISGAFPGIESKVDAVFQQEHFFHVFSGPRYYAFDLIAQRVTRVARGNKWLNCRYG

As a reminder, the IC50 is the concentration that gives 50% inhibition. Turning to `O=P(O)(O)C(Nc1ccc(-c2ccccc2)cc1)P(=O)(O)O`, the IC50 in series [1] was 33.5 µM; in series [3], above 100 µM; against Neutrophil collagenase, 30 µM; in series [4] it was above 100 µM. The viability at 100 µM in series [2] turned out to be 36%. For the same molecule, in the series on Hydroxyapatite, the Activity worked out at 60%. For the same molecule, the viability at 48 h, 100 µM in series [5] stood at 88%.

For `O=P(O)(O)C(Nc1cccc(Br)c1)P(=O)(O)O`, the IC50 in series [1] was above 100 µM; in series [3], 37.4 µM; against Neutrophil collagenase, above 100 µM; in series [4], above 100 µM. In series [2], the viability at 100 µM worked out at 72%. Further, in the series with Hydroxyapatite, the Activity is 70.1%. The viability at 48 h, 100 µM in series [5] was 67%.

With `O=P(O)(O)C(Nc1cccc2ccccc12)P(=O)(O)O`, the IC50 is 69 µM in series [1], 6.4 µM in series [3], 61 µM against Neutrophil collagenase and 6 µM in series [4]. Further, in series [2], the viability at 100 µM was determined as 33%. Besides, the Activity with Hydroxyapatite was 51.6%. Also, the viability at 48 h, 100 µM in series [5] was 98%.

Take `O=P(O)(O)C(Nc1ccc(Cl)cc1)P(=O)(O)O` [(4-CHLOROPHENYLAMINO)METHYLENEDIPHOSPHONIC ACID]: the IC50 (in series [1]; in series [3]; against Neutrophil collagenase; in series [4]) was above 100 µM in each case. Besides, the viability at 100 µM in series [2] was found to be 86%. The Activity in the series on Hydroxyapatite amounted to 64.2%. For the same molecule, the viability at 48 h, 100 µM in series [5] is 97%.

Turning to `O=P(O)(O)C(Nc1ccccc1)P(=O)(O)O` [(PHENYLAMINO)METHYLENEDIPHOSPHONIC ACID], the IC50 (in series [1]; in series [3]; against Neutrophil collagenase; in series [4]) was above 100 µM in each case. For the same molecule, the viability at 100 µM in series [2] was determined as 68%. For the same molecule, the Activity in the series on Hydroxyapatite was found to be 58%. In addition, in series [5], the viability at 48 h, 100 µM was 96%.

In the case of `O=[N+]([O-])c1ccc(NC(P(=O)(O)O)P(=O)(O)O)cc1`, the IC50 turned out to be 26 µM in series [1], 20 µM in series [3], 15 µM against Neutrophil collagenase and 20 µM in series [4]. In addition, the viability at 100 µM in series [2] amounted to 76%. In the series with Hydroxyapatite, the Activity worked out at 76%. Further, in series [5], the viability at 48 h, 100 µM was determined as 84%.

As to `O=P(O)(O)C(Nc1ccc(Cl)c(Cl)c1)P(=O)(O)O` [3,4-DICHLOROPHENYLAMINOMETHYLENEBISPHOSPHONIC ACID], the IC50 in series [1] was 20 µM; in series [3], above 100 µM; on Neutrophil collagenase, 25.5 µM; in series [4] it was above 100 µM. Also, the viability at 100 µM in series [2] turned out to be 81%. Moreover, the Activity in the series on Hydroxyapatite came out at 53.5%. Besides, the viability at 48 h, 100 µM in series [5] was found to be 98%.

Turning to `O=P(O)(O)C(Nc1ccc(F)cc1)P(=O)(O)O`, the IC50 in series [1] was above 100 µM; in series [3], 28.2 µM; at Neutrophil collagenase, above 100 µM; in series [4], above 100 µM. The viability at 100 µM in series [2] was 80.4%. Besides, the Activity with Hydroxyapatite is 61.2%. Besides, the viability at 48 h, 100 µM in series [5] amounted to 94%.

`O=P(O)(O)C(Nc1ccc(C(F)(F)F)cc1)P(=O)(O)O`: the half-inhibitory concentration (IC50) in series [1] was above 100 µM; in series [3], 15 µM; against Neutrophil collagenase it was above 100 µM; in series [4], above 100 µM. Further, the viability at 100 µM in series [2] was 53%. The Activity in the series with Hydroxyapatite was found to be 42.5%. In addition, the viability at 48 h, 100 µM in series [5] came to 100%.

Consider `O=P(O)(O)C(Nc1cccc(F)c1)P(=O)(O)O`, for which the IC50 was above 100 µM in series [1], 42 µM in series [3], above 100 µM on Neutrophil collagenase and above 100 µM in series [4]. In addition, the viability at 100 µM in series [2] was 84%. Besides, the Activity in the series on Hydroxyapatite is 63.6%. In series [5], the viability at 48 h, 100 µM came out at 70%.

With `O=P(O)(O)C(Nc1cccc(-c2ccccc2)c1)P(=O)(O)O`, the IC50 in series [1] was 40 µM; in series [3] it was above 100 µM; against Neutrophil collagenase, 52 µM; in series [4], above 100 µM. Besides, the viability at 100 µM in series [2] was 49%. In addition, in the series on Hydroxyapatite, the Activity is 66.4%. Further, in series [5], the viability at 48 h, 100 µM was 102%.

As to `O=[N+]([O-])c1cccc(NC(P(=O)(O)O)P(=O)(O)O)c1` [(3-NITROPHENYLAMINO)METHYLENEDIPHOSPHONIC ACID], the IC50 in series [1] is above 100 µM; in series [3] it was 15.5 µM; at Neutrophil collagenase, above 100 µM; in series [4] it was above 100 µM. In addition, in series [2], the viability at 100 µM was found to be 54%. In addition, the Activity with Hydroxyapatite is 57.8%. Also, the viability at 48 h, 100 µM in series [5] was 83%.

As to `O=P(O)(O)C(O)(Cn1ccnc1)P(=O)(O)O` [ZOLEDRONIC ACID], the IC50 in series [1] came to 12.6 µM; in series [3] it was 7 µM; against Neutrophil collagenase it was 17.6 µM; in series [4], 52 µM.

As for `O=P(O)(O)C(Nc1ccc(Oc2ccccc2)cc1)P(=O)(O)O`, the IC50 in series [1] was 43 µM; in series [3] it was 2.8 µM; on Neutrophil collagenase it was 44 µM; in series [4], above 100 µM. Also, the viability at 100 µM in series [2] came to 44%. For the same molecule, the Activity in the series on Hydroxyapatite turned out to be 66.2%. Further, the viability at 48 h, 100 µM in series [5] stood at 105%.

Take `N#Cc1ccc(NC(P(=O)(O)O)P(=O)(O)O)cc1`: the IC50 in series [1] was above 100 µM; in series [3], 36 µM; against Neutrophil collagenase it was above 100 µM; in series [4], above 100 µM. The viability at 100 µM in series [2] worked out at 86%. Besides, in the series on Hydroxyapatite, the Activity was 76%. In addition, in series [5], the viability at 48 h, 100 µM is 77%.

For `O=[N+]([O-])c1cc(NC(P(=O)(O)O)P(=O)(O)O)ccc1F`, the IC50 is above 100 µM in series [1], 25 µM in series [3], above 100 µM on Neutrophil collagenase and above 100 µM in series [4]. In addition, the viability at 100 µM in series [2] was found to be 69%. Further, the Activity with Hydroxyapatite was found to be 66.2%. In addition, the viability at 48 h, 100 µM in series [5] worked out at 69%.

For `O=P(O)(O)C(Nc1ccc(Oc2ccc(Br)cc2)cc1)P(=O)(O)O`, the IC50 in series [1] was found to be 49.5 µM; in series [3], 2.8 µM; against Neutrophil collagenase, 43 µM; in series [4] it was 87 µM. In series [2], the viability at 100 µM turned out to be 15.3%. Also, the Activity with Hydroxyapatite was 60.7%. Further, the viability at 48 h, 100 µM in series [5] was determined as 90%.

With `O=P(O)(O)C(Nc1ccc(O)cc1)P(=O)(O)O`, the IC50 is above 100 µM in series [1], 6.6 µM in series [3], above 100 µM against Neutrophil collagenase and above 100 µM in series [4]. The viability at 100 µM in series [2] amounted to 19.5%. In the series on Hydroxyapatite, the Activity worked out at 88%. The viability at 48 h, 100 µM in series [5] worked out at 101%.

Take `O=P(O)(O)C(Sc1ccc(Cl)cc1)P(=O)(O)O` [TILUDRONIC ACID]: the IC50 is 30.5 µM in series [1], 7.2 µM in series [3], 32 µM on Neutrophil collagenase and above 100 µM in series [4]. Moreover, the viability at 100 µM in series [2] was determined as 14%. The Activity with Hydroxyapatite is 51.5%. In series [5], the viability at 48 h, 100 µM was found to be 61%.

As for `O=P(O)(O)C(Nc1ccc(Br)cc1)P(=O)(O)O`, the IC50 in series [1] stood at 3.9 µM; in series [3] it was 6 µM; against Neutrophil collagenase, 2.4 µM; in series [4], 30 µM. In series [2], the viability at 100 µM worked out at 81%. Besides, the Activity in the series with Hydroxyapatite stood at 49%. Further, the viability at 48 h, 100 µM in series [5] was 94%.

Regarding `O=P(O)(O)C(Nc1cccc(C(F)(F)F)c1)P(=O)(O)O`, the IC50 in series [1] is above 100 µM; in series [3] it was 20.8 µM; against Neutrophil collagenase, above 100 µM; in series [4], above 100 µM. The viability at 100 µM in series [2] was 62%. Also, in the series with Hydroxyapatite, the Activity is 50.3%. Besides, the viability at 48 h, 100 µM in series [5] worked out at 83%.
